High-throughput results (PubChem BioAssay)
An excerpt weighted towards active compounds, which were near 4.9% of everything screened.
STAT3 act – IL-6 driven STAT3 reporter potentiators, primary screen, U3A cells, luciferase, luminescence, MLSCN library; IL-6 STAT3-luciferase reporter; 100% = signal with IL-6 EC80 alone; activation (% of control), % at 5.6 µM; 0.91% of 190,000 active;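 active = activation above the screen-wide mean of compound activation plus 3 SD, cut at about 130% in these data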
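system = STAT3-luciferase reporter U3A cells | reagent = IL-6 stimulus at 33 ng/mL final | timing = 1 h compound pre-exposure, 6 h IL-6 stimulation, 37 °C | measured by = luminescence | evaluation = % activation versus median of IL-6-stimulated wells | control set = IL-6-only wells as 100% reference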
STAT1 activator – STAT1 signaling activators, primary screen, cell-based, HTS, luciferase reporter | AID 932, 2007 | 2.6% of 200,000 active | NIH 3T3 STAT1-luciferase reporter, IFN-gamma, luminescence; 100% = IFN-gamma alone, no compound | activation (% of control), % at 5.5 µM;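 active = activation above the screen-wide mean activation plus 3 SD, cut at about 130% in these data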
APP 5'UTR act – activators of APP 5'UTR luciferase reporter, primary screen, SH-SY5Y cells; 1% of 190,000 active; SH-SY5Y APP 5'UTR luciferase reporter, luminescence; zero percent = DMSO vehicle wells; activation, % at 2 µM; AID 1276, 2008;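 active = activation above a set limit, based on mean plus 3 SD of controls, cut at about 140% in these data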
STAT1 inh – STAT1 signaling inhibitors, primary screen, cell-based, HTS, luciferase reporter | NIH 3T3 STAT1-luciferase reporter, IFN-gamma, luminescence | inhibition, % at 5.5 µM | 0.35% of 200,000 active;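 active = inhibition above a set limit, the mean inhibition across all tested compounds plus 3 SD, cut at about 34% in these data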
STAT3 inh – IL-6 driven STAT3 reporter inhibitors, primary screen, U3A cells, luciferase, luminescence, MLSCN library; IL-6 STAT3-luciferase reporter; host cell line lacks STAT1; inhibition, % at 5.5 µM; 0.89% of 190,000 active; AID 862, 2007;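 active = inhibition above the mean inhibition across all screened compounds plus 3 SD, cut at about 44% in these data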
NF-kB neuron act – activators of NF-kB expression in neurons, primary screen, cell-based, HTS | fold change at 12.5 µM | 1.6% of 190,000 active | human neuronal cells, NF-kB reporter expression; stronger effect = higher value; in the data active = fold change above about 3.3
STAT1 activ conf – STAT1 signaling activators, confirmation, cell-based, HTS, luciferase reporter; shares compounds with STAT1 activator; NIH 3T3 STAT1-luciferase reporter, IFN-gamma potentiation, luminescence; 100% = IFN-gamma EC80 alone, no compound; activation (% of control), % at 5.7 µM; 97% of 1,200 active; AID 1262, 2008;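 active = activation above a set limit carried over from the earlier primary STAT1 screen, cut at about 140% in these data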
NFkB act STAT1ct – NF-kB reporter activators, TNF-alpha stimulated, counter-screen for STAT1 activator project, cell-based, HEK293T, luciferase luminescence. shares compounds with STAT1 activator. activation (% of control), % at 5.7 µM. 100% = TNF-alpha with vehicle only. AID 1306, 2008. 43% of 1,200 active;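 active = activation above the mean of solvent-only control wells plus 3 SD, set per campaign, cut at about 130% in these data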;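 note: TNF-alpha given at a submaximal dose yielding about 80% of full reporter signal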
STAT3 act STAT1c – STAT3 reporter activation by STAT1 hits, confirmation, counter-screen for STAT1 activator project, U3A cells, luciferase, luminescence. shares compounds with STAT1 activator. IL-6; cells lack STAT1; 100 = IL-6 alone, no compound effect. activation (% of control), % at 5.7 µM. 46% of 1,200 active. AID 1316, 2008;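 active = activation above the solvent-only control well mean plus 3 SD, set per plate batch, cut at about 110% in these data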;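 note: higher means more STAT3 reporter activation so hits are non-selective activators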
Each line names hits and unclear results; the compound was inactive in the other large screens (follow-up assays come after a bar, where shown).

CN(/N=C/c1ccc2c(c1)OCO2)c1ccccc1	STAT1 activator 155.1 | STAT1 activ conf 180.5 | NFkB act STAT1ct 138.7 | STAT3 act STAT1c inactive
Cc1nn(C(=O)c2cccs2)c(N)c1-c1ccccc1	STAT1 activator 162, NF-kB neuron act 3.4 | STAT1 activ conf 183 | NFkB act STAT1ct 137 | STAT3 act STAT1c inactive
Cc1ccc(-c2[nH]ncc2/C=N/n2c(COc3ccccc3C)nc3ccccc3c2=O)cc1	none
COc1cc([N+](=O)[O-])ccc1NC(=O)Nc1ccc2c(c1)OCCO2	none
CC(C)C(=O)Nc1nc(-c2ccc([N+](=O)[O-])cc2)cs1	none
CC(C)CN(CC(C)C)C(=O)C12CCC(C)(C(=O)C1)C2(C)C (centres undefined)	none
O=C(/C=C/c1ccco1)Nc1ccc(N2CCCC2)cc1	STAT1 activator 158 | STAT1 activ conf 187 | NFkB act STAT1ct 139 | STAT3 act STAT1c 113
Nc1nc(-c2cc(Cl)cc(Cl)c2OC(F)F)cs1	none
CCn1c(O)c(C=Nc2ccccc2)sc1=S	STAT1 activator 175.8, APP 5'UTR act 191.3, NF-kB neuron act 3.37 | STAT1 activ conf 205.8 | NFkB act STAT1ct 139.3 | STAT3 act STAT1c 110.6
O=C(N/N=C/C=C/c1ccccc1)c1cccs1	STAT1 activator 156.7, NF-kB neuron act 3.55 | STAT1 activ conf 165.2 | NFkB act STAT1ct 137.0 | STAT3 act STAT1c inactive
Cc1ccc[n+](-c2[nH]c(=O)sc2/C=N/NC(=O)c2ccccc2[O-])c1	none
Oc1[nH]c2ccccc2c1C=Nc1ccc2c(c1)OCCO2	STAT1 activator 187, APP 5'UTR act 183, NF-kB neuron act 4.4 | STAT1 activ conf 346 | NFkB act STAT1ct 137 | STAT3 act STAT1c inactive
Cc1nn(CC(=O)NCc2ccccc2F)c(C)c1[N+](=O)[O-]	none
COc1cccc(CNc2ncc(Br)cc2Br)c1O	none
Cc1cc(C)nc(SCc2nnc(SCC(=O)Nc3ccccc3C)n2Cc2ccco2)n1	none
S=C(c1ccc(-c2ccc(Cl)cc2)o1)N1CCCCC1	STAT1 activator 181, APP 5'UTR act 184, NF-kB neuron act 4.9 | STAT1 activ conf 222 | NFkB act STAT1ct 138 | STAT3 act STAT1c 115
CC(C)CCNC(=O)C(c1ccncc1)N(Cc1cccs1)C(=O)Cn1nnc(-c2ccc(F)cc2)n1 (centres undefined)	none
CS(=O)(=O)c1cnc2c(-c3ccsc3)cnn2c1N	STAT1 activator 157 | STAT1 activ conf 171 | NFkB act STAT1ct inactive | STAT3 act STAT1c 111
Cc1ccc(NC(=O)Nc2ccc(Cl)cn2)cc1	STAT1 activator 172 | STAT1 activ conf 171 | NFkB act STAT1ct inactive | STAT3 act STAT1c inactive
NC(=O)CCn1c2ccccc2c2ccccc21	none
O=C(CSc1ccccc1)Nc1ccncc1	none
Cc1ccc2c(c1)-c1nc3ccccc3cc1C2=NC1CCCCC1	STAT1 activator 172.5, NF-kB neuron act 3.68 | STAT1 activ conf 201.1 | NFkB act STAT1ct inactive | STAT3 act STAT1c 123.1
COc1ccc(Oc2nccc(-c3ccc(F)cc3)c2C#N)cc1	none
O=C(c1ccc(Cn2c(=S)[nH]c3cc4c(cc3c2=O)OCO4)cc1)N1CCN(c2ncccn2)CC1	none
COc1ccc(CNc2ccc3c(c2)nc(C)n3C)cc1	STAT1 activator 151 | STAT1 activ conf 168 | NFkB act STAT1ct inactive | STAT3 act STAT1c 116
COC(=O)c1ccccc1NC(=O)CNC(=O)c1ccc(OC)c(OC)c1	none
CC(C)CSc1nnc2c(n1)[nH]c1ccccc12	STAT1 activator 153, NF-kB neuron act 4.8 | STAT1 activ conf 249 | NFkB act STAT1ct inactive | STAT3 act STAT1c inactive
CC(/C=N/NC(=O)c1cccs1)=C\c1ccco1	STAT1 activator 171.4, APP 5'UTR act 160.1, NF-kB neuron act 5.55 | STAT1 activ conf 172.6 | NFkB act STAT1ct inactive | STAT3 act STAT1c inactive
O=C(O)C(O)Cc1c[nH]c2ccccc12 (centres undefined)	none
CC1=C(C#N)C(Nc2ccc(C)cn2)(C(F)(F)F)C(=O)N1 (centres undefined)	none
CCNc1nc(NCC)nc(N/N=C/c2ccc(Br)cc2)n1	none
O=C(N/N=C/C=C/c1ccccc1)c1ccncc1	none
CCCC(=O)N1CCN(c2ccc(NC(=O)c3cc4ccccc4o3)cc2)CC1	none
CC(C)[C@H](NC(N)=O)C(=O)Nc1ccc(F)c(Cl)c1	none
Cc1sc(NC(=O)c2ccco2)nc1-c1ccccc1	STAT1 activator 202, APP 5'UTR act 170, NF-kB neuron act 6.9 | STAT1 activ conf 237 | NFkB act STAT1ct 135 | STAT3 act STAT1c 112
CCN(CC)CCNC(=S)Nc1ccc(F)cc1	none
Oc1[nH]c2ccccc2c1N=Nc1nc2ccccc2s1	STAT1 activator 155, NF-kB neuron act 3.7 (no result: APP 5'UTR act) | STAT1 activ conf 208 | NFkB act STAT1ct 136 | STAT3 act STAT1c 131
Cn1nc(CC(=O)NCc2ccc(C(F)(F)F)cc2)c2ccccc2c1=O	none
O=C(Cc1ccc2c(c1)OCCO2)N1CCN(S(=O)(=O)c2cccc(C(F)(F)F)c2)CC1	none
Cc1cccc(NC(=O)CCSc2ccccn2)c1	none
Cc1c(Cl)cccc1N(CC(=O)NC1CCCCC1)S(C)(=O)=O	none
O=C(Nc1ccc(O)cc1)c1c(O)c2c([nH]c1=O)CCCC2	STAT1 activator 155, APP 5'UTR act 162 | STAT1 activ conf 205 | NFkB act STAT1ct 139 | STAT3 act STAT1c inactive
O=[N+]([O-])c1ccc(F)cc1OCc1nc(-c2cccs2)no1	STAT1 activator 172, APP 5'UTR act 156, NF-kB neuron act 6.4 | STAT1 activ conf 203 | NFkB act STAT1ct 145 | STAT3 act STAT1c 120
CC(=O)c1sc(Nc2nc3cc4c(cc3s2)OCO4)nc1C	STAT1 activator 174 | STAT1 activ conf 190 | NFkB act STAT1ct 142 | STAT3 act STAT1c inactive
